From ChEMBL document CHEMBL1139241, “Structure-activity relationship studies of a new series of imidazo[2,1-f]purinones as potent and selective A(3) adenosine receptor antagonists” (Bioorg Med Chem, 2008)

How the values were obtained:
[1] = biological target: T1, Adenosine receptor A2b (Homo sapiens, UniProt P29275); assay: Antagonist activity at human cloned adenosine A2B cells expressed in CHO cells assessed as inhibition of NECA-stimulated cAMP production; format: functional, cell-based
T1 sequence (P29275 whole entry): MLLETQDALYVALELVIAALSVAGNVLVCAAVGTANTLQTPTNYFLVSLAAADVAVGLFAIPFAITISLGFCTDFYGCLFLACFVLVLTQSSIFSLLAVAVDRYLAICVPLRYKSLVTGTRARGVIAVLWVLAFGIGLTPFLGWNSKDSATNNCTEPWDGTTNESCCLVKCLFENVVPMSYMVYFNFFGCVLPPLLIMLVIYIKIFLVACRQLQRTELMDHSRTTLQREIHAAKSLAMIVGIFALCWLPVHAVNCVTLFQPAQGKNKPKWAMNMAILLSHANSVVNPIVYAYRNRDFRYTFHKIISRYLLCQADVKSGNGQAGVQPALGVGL
How it was run: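 CHO cells with human A2B receptor, trypsin-detached, 1×10^6 cells/assay, in buffered salt medium pH 7.4 with 2 IU/ml adenosine deaminase and Ro 20-1724, preincubated 10 min at 37 °C. Antagonism of 100 nM NECA-stimulated cAMP. Stopped with cold 6% TCA, ether-extracted, cAMP measured by [3H]cAMP competition protein binding. IC50 from sigmoid nonlinear regression, n = 4, mean ± SEM.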

[2] = biological target: Adenosine receptor A2a (Homo sapiens, UniProt P29274); assay: Displacement of [3H]ZM241385 from human cloned adenosine A2A receptor expressed in CHO cells; format: cell-based
Adenosine receptor A2a, sequence (P29274 whole entry): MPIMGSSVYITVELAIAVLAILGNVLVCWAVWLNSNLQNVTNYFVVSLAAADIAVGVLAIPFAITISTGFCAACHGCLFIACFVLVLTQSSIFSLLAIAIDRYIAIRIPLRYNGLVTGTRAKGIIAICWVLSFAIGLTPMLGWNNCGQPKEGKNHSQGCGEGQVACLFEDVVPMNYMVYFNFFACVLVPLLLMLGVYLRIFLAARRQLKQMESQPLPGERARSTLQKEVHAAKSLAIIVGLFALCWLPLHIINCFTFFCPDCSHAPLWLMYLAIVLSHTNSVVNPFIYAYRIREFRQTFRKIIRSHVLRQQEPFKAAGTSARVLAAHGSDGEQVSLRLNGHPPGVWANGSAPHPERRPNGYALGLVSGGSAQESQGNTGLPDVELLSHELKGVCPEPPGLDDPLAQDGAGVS

[3] = biological target: T2, Adenosine receptor A1 (Homo sapiens, UniProt P30542); assay: Displacement of [3H]DPCPX from human cloned adenosine A1 receptor expressed in CHO cells; format: cell-based
T2 sequence (P30542 whole entry): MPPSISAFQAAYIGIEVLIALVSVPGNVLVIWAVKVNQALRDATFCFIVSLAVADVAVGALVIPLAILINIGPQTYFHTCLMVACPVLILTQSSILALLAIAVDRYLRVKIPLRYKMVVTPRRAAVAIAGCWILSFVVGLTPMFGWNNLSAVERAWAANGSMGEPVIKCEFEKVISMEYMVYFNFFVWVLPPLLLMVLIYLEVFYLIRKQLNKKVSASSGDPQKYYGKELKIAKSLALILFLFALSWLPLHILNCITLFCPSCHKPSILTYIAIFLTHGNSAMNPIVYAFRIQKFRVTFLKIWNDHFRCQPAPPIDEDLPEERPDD

[4] = biological target: T3, Adenosine receptor A3 (Homo sapiens, UniProt P0DMS8); assay: Displacement of [3H]MRE3008F20 from human cloned adenosine A3 receptor expressed in CHO cells; format: cell-based
T3 sequence (P0DMS8 whole entry): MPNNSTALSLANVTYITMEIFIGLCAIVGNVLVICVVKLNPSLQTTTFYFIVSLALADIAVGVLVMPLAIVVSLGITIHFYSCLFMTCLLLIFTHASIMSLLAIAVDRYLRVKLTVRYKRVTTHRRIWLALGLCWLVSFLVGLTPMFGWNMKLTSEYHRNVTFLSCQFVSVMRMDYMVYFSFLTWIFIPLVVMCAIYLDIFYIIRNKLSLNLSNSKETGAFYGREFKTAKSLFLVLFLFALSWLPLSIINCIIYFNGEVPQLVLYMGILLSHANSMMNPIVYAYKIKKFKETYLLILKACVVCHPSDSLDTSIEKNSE

SMILES | IC50 [1] | Ki [2] | Ki [3] | Ki [4]
CCCn1c(=O)c2c(nc3[nH]c(C)cn32)n(Cc2ccncc2)c1=O | > 1000 nM | > 1000 nM | > 1000 nM | 141 nM
CCn1c(C)cn2c3c(=O)[nH]c(=O)n(Cc4ccccc4)c3nc12 | > 1000 nM | > 1000 nM | > 1000 nM | > 1000 nM
CCCn1c(=O)c2c(nc3[nH]c(C)cn32)n(Cc2cccnc2)c1=O | > 1000 nM | > 1000 nM | > 1000 nM | 57 nM
CCCn1c(=O)c2c(nc3[nH]c(C)cn32)n(Cc2ccccn2)c1=O | > 1000 nM | > 1000 nM | > 1000 nM | 34 nM
CC(=O)Cn1c(=O)c2c(nc3[nH]c(C)cn32)n(Cc2ccccc2)c1=O | > 1000 nM | > 1000 nM | > 1000 nM | 182 nM
Cn1c(=O)c2c(nc3[nH]c(-c4ccccc4)cn32)n(C)c1=O | > 1000 nM | > 1000 nM | > 1000 nM | > 1000 nM
CCCn1c(=O)c2c(nc3n(CC)c(C)cn23)n(Cc2ccccc2)c1=O | > 1000 nM | > 1000 nM | > 1000 nM | 200 nM
C#CCn1c(=O)c2c(nc3[nH]c(C)cn32)n(Cc2ccccc2)c1=O | > 1000 nM | > 1000 nM | > 1000 nM | 15 nM
Cc1cn2c3c(=O)[nH]c(=O)n(Cc4ccccc4)c3nc2n1C(C)CO (stereo not given) | > 1000 nM | > 1000 nM | > 1000 nM | > 1000 nM
Cc1cn2c(nc3c2c(=O)[nH]c(=O)n3Cc2ccccc2)[nH]1 | > 1000 nM | > 1000 nM | > 1000 nM | 148 nM

Now from value to compound:

IC50 [1] | Ki [2] | Ki [3] | Ki [4] | SMILES
> 1000 nM | – | – | – | CCCn1c(=O)c2c(nc3[nH]c(-c4ccc(OC)cc4)cn32)n(Cc2ccccc2)c1=O
> 1000 nM | – | – | – | CCCn1c(=O)c2c(nc3[nH]c(-c4ccc(-c5ccccc5)cc4)cn32)n(Cc2ccccc2)c1=O
> 1000 nM | – | – | – | CCCn1c(=O)c2c(nc3n2CC(c2ccccc2)=C3)n(Cc2ccccc2)c1=O
> 1000 nM | – | – | – | CCCn1c(=O)c2c(nc3[nH]c(-c4ccc(F)cc4)cn32)n(Cc2ccccc2)c1=O
> 1000 nM | – | – | – | CCCn1c(=O)c2c(nc3[nH]c(-c4ccccc4)cn32)n(Cc2ccccc2)c1=O
> 1000 nM | > 1000 nM | > 1000 nM | 5.13 nM | C=CCn1c(=O)c2c(nc3[nH]c(C)cn32)n(Cc2ccccc2)c1=O
> 1000 nM | > 1000 nM | > 1000 nM | 38 nM | Cc1cn2c(nc3c2c(=O)n(CCO)c(=O)n3Cc2ccccc2)[nH]1
> 1000 nM | > 1000 nM | > 1000 nM | 98 nM | Cc1cn2c(nc3c2c(=O)n(CCN(C)C)c(=O)n3Cc2ccccc2)[nH]1
> 1000 nM | > 1000 nM | > 1000 nM | 110 nM | Cc1cn2c(nc3c2c(=O)n(CCCO)c(=O)n3Cc2ccccc2)[nH]1
> 1000 nM | > 1000 nM | > 1000 nM | 20 nM | CCOC(=O)Cn1c(=O)c2c(nc3[nH]c(C)cn32)n(Cc2ccccc2)c1=O
